Common to all, as to conditions: in vivo
Data set [1] in a line: Oral bioavailability in Sprague-Dawley rat at 10 mg/kg measured up to 24 hrs by LC-MS/MS analysis. It is filed as ADME, organism-based.
Data set [2] in a line: Clearance in Sprague-Dawley rat at 3 mg/kg, iv measured up to 24 hrs by LC-MS/MS analysis. In kind it is ADME, organism-based.
A short description of data set [3]: Clearance in rat. It is filed as ADME.
Data set [4] in a line: Oral bioavailability in rat. It is filed as ADME, organism-based. Put shortly: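 Male Sprague–Dawley rats were dosed at 3 mg/kg i.v. and 10 mg/kg p.o., and plasma concentrations were followed over time for up to 24 h after dosing. Oral bioavailability comes from the p.o. versus i.v. plasma exposure profiles.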
Data set [5] in a line: Mean residence time in BALB/c mouse at 3 mg/kg, iv measured up to 24 hrs by LC-MS/MS analysis. It is filed as ADME, organism-based.
Data set [6] can be described thus: Mean residence time in Sprague-Dawley rat at 3 mg/kg, iv measured up to 24 hrs by LC-MS/MS analysis. It is filed as ADME, organism-based. Put shortly:
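Male Sprague–Dawley rats dosed with the hydrochloride salt at 3 mg/kg i.v. or 10 mg/kg p.o.; plasma concentration–time profiles followed over 24 h, with PK parameters derived from them. Oral bioavailability comes from comparing the p.o. and i.v. arms.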

The term bioavailability denotes the share of a dose that reaches the circulation, judged against a reference dose that is usually intravenous. Lower therefore signals little systemic uptake. A word on the clearance: it is the volume of plasma or blood freed of the substance per unit of time. Low values mean a low capacity for elimination, high ones a high capacity for elimination. Usually MRT stands for the average time that molecules of a dose stay in the body.

Structures are written as SMILES.

As to `N[C@@H](CCCCB(O)O)C(=O)O`, in data set [1], the bioavailability was 89%. For the same molecule, the clearance in data set [2] turned out to be 2.3 mL/min/kg.

In data set [3], `C[C@H](N)C(=O)N1C[C@H](CCCB(O)O)[C@](N)(C(=O)O)C1` came in with a clearance of 10 mL/min/kg. Besides, the bioavailability in data set [4] is 52%.

`NC(CCCCB(O)O)(CNS(N)(=O)=O)C(=O)O` (configuration not stated) yielded an MRT in data set [5] of 48.6 min.

Take `N=C(N)NCC(N)(CCCCB(O)O)C(=O)O` (configuration not stated): the MRT in data set [5] stood at 15.6 min.

The molecule `N=C(N)NC[C@](N)(CCCCB(O)O)C(=O)O` showed an MRT in data set [6] of 715 min.

Values taken from ChEMBL document CHEMBL4342508, “Discovery and Pharmacokinetics of Sulfamides and Guanidines as Potent Human Arginase 1 Inhibitors” (ACS Med Chem Lett, 2020).
